What was measured:
HDAC3 [1] = molecular target: T1, HDAC3 (Homo sapiens, UniProt O15379); type: cell-based; settings: MDA-MB-231 cells, inhibitor 2–12 hours; for photomate labeling (engagement) of HDAC3 after inhibitor treatment: then photomate 10 µM
Procedure, shortened: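 MDA-MB-231 cells were grown 2 days in complete medium, then treated with inhibitor. They were then either lysed directly for Western blot or photolabeled: 10 µM probe for 40 min at 37 °C, ± SAHA 200 µM competitor, then 366 nm irradiation at 4 °C. Lysate (35.2 µg) was clicked to an 800 nm IRDye azide and separated on gel. HDAC3 was co-stained by antibody and imaged at 700/800 nm.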
Target sequence in this assay (O15379 whole entry): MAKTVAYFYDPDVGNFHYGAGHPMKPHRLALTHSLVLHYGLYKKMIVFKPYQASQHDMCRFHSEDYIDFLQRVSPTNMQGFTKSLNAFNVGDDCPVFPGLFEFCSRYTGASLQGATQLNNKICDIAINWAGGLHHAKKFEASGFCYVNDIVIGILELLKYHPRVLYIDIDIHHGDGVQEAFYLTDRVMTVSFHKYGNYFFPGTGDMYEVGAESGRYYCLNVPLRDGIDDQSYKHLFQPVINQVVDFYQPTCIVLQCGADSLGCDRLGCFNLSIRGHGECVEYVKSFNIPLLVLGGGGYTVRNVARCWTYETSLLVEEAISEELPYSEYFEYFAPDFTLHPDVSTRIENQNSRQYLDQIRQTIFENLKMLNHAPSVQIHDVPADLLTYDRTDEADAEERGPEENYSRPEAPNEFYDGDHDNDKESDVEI
Target sequence in this assay (Q9Y618 whole entry partner): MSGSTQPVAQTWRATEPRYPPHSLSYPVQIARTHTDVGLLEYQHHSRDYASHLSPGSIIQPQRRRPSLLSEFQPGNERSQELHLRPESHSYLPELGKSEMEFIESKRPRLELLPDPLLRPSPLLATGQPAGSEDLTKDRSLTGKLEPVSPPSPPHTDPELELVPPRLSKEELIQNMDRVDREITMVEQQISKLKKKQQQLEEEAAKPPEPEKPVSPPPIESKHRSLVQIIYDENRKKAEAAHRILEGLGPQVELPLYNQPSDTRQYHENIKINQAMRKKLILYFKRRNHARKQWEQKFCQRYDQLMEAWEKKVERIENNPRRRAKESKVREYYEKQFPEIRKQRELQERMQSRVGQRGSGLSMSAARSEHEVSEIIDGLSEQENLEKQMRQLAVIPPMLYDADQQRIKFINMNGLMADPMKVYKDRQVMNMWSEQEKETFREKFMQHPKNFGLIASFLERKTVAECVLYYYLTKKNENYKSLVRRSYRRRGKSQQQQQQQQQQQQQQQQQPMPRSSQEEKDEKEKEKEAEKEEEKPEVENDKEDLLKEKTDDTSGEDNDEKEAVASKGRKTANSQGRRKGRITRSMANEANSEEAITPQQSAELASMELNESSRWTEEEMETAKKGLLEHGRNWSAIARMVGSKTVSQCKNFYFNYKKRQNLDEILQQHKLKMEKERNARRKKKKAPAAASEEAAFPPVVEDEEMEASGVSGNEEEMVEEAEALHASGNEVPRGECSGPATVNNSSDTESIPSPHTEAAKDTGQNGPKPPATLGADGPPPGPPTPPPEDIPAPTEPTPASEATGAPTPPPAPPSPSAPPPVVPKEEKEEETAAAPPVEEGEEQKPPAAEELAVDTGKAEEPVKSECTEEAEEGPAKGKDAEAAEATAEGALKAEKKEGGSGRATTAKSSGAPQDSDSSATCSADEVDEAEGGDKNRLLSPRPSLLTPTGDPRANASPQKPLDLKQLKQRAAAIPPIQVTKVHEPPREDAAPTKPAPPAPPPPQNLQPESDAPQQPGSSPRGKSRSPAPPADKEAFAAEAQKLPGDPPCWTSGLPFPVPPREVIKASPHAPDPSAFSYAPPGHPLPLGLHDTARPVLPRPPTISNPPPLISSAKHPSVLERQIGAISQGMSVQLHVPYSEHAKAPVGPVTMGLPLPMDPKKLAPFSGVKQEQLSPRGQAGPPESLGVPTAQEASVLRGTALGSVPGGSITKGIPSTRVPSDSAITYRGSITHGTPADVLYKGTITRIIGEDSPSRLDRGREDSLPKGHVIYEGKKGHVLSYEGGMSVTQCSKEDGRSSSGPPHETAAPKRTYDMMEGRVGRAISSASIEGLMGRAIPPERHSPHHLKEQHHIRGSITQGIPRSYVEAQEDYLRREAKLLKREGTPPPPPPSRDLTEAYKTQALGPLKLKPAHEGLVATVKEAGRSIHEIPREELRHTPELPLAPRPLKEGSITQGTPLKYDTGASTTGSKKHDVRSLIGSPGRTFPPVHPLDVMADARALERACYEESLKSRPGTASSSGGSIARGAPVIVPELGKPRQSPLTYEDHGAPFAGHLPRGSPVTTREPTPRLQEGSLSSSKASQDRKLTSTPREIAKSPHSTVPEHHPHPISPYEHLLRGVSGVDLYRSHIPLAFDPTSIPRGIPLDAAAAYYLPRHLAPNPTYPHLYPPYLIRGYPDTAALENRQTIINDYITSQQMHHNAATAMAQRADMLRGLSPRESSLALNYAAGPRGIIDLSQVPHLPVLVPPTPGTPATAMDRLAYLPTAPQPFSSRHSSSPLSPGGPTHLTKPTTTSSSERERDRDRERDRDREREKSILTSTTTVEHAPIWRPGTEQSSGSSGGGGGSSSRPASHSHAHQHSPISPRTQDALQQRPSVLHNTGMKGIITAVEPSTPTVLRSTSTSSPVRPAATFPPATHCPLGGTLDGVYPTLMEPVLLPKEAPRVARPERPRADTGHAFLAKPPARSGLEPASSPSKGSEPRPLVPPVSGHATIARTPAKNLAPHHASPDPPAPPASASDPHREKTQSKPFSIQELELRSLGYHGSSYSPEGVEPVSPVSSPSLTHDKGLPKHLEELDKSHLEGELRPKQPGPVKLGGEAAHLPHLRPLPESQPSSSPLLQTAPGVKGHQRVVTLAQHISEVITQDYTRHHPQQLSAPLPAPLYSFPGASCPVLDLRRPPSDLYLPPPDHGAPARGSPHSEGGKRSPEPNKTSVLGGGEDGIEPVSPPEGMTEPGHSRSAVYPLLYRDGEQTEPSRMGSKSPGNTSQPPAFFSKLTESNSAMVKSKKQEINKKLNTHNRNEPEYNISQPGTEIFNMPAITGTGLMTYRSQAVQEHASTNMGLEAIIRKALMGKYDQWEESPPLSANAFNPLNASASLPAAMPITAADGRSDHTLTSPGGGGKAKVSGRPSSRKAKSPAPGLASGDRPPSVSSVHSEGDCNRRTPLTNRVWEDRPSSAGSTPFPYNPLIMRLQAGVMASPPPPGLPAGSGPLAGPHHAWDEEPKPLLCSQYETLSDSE
Target sequence in this assay (O60907 whole entry partner): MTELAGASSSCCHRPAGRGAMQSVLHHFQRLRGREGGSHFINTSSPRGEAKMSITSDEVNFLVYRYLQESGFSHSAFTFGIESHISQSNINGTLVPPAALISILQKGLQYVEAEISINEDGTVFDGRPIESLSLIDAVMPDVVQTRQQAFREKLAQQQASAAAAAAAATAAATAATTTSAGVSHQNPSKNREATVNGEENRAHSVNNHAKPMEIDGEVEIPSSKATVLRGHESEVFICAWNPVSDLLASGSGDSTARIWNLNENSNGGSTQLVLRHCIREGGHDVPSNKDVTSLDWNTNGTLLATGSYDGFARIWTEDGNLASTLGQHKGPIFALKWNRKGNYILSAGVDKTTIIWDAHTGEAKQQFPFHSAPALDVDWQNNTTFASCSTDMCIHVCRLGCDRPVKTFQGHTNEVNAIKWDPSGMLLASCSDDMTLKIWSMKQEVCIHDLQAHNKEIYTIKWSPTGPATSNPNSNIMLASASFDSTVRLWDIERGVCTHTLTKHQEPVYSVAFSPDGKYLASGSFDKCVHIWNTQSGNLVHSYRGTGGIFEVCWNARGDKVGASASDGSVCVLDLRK
Target sequence in this assay (Q13227 whole entry partner): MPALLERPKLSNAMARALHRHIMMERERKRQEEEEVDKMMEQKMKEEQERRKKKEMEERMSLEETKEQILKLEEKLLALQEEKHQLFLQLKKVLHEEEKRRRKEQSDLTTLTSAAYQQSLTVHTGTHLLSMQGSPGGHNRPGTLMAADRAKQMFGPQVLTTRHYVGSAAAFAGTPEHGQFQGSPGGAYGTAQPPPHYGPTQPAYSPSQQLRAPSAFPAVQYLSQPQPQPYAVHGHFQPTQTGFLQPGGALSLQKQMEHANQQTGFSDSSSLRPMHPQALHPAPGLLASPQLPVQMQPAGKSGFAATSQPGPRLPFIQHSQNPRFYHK

HDAC3 [2] = molecular target: T1, HDAC3; experiment: Treatment followed by in situ photolabeling and Western blot, MCF-7 cells; type: cell-based
Procedure, shortened: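 MCF-7 cells received TNF-α or vehicle, then photomate 10 µM (± SAHA 200 µM) for 40 min at 37 °C. They were irradiated at 366 nm (35 J/cm2) at 4 °C. Lysate (35.2 µg) was clicked to azide 800CW IRDye (90 min rt), gel-separated and fluorescence-imaged. HDAC3 and phospho-HDAC3 were detected by Western blot with IRDye secondaries.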

recombinant HDAC1 = recombinant HDAC1 (Homo sapiens, UniProt Q13547); experiment: Fluorogenic enzymatic assay, recombinant HDAC1; type: biochemical
Procedure, shortened: (§1)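 Deacetylase activity of recombinant human class I HDAC isoforms was measured with a fluorogenic assay following previously published procedures. Inhibition is reported as log IC50, as the average ± s.e. of n=3.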

recombinant HDAC2 = recombinant HDAC2 (Homo sapiens, UniProt Q92769); experiment: Fluorogenic enzymatic assay, recombinant HDAC2; type: biochemical
Procedure, shortened: as §1

HDAC3 [3] = molecular target: T1, HDAC3; experiment: Fluorogenic enzymatic assay, recombinant HDAC3; type: biochemical
Procedure, shortened: as §1

recombinant HDAC8 = molecular target: T2, recombinant HDAC8 (Homo sapiens, UniProt Q9BY41); experiment: Fluorogenic enzymatic assay, recombinant HDAC8; type: biochemical
T2 sequence (Q9BY41 1-377): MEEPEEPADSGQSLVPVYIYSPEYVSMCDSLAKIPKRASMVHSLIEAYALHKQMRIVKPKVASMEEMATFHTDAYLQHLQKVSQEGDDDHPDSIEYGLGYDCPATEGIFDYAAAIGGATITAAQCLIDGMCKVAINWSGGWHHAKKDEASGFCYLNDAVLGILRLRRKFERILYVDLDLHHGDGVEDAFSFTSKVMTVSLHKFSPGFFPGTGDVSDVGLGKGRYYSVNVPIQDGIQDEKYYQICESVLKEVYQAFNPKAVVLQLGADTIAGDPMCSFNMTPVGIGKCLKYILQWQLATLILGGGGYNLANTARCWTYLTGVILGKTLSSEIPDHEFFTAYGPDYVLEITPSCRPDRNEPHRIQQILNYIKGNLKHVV
Procedure, shortened: as §1

recombinant HDAC4 = recombinant HDAC4 (Homo sapiens, UniProt P56524); experiment: Fluorogenic enzymatic assay, recombinant HDAC4; type: biochemical
[4] = tested on: recombinant class I and II HDACs; experiment: Photolabeling of recombinant proteins, gel based visualization; type: binding
class I and II HDACs [5] = molecular target: T3, class I and II HDACs (Homo sapiens, UniProt O15379); type: cell-based; settings: P<.0001
Procedure, shortened: (§2)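 Cells at 90% confluence were pretreated with SAHA (200 µM) or DMSO, then given photomate 10 µM for 40 min at 37 °C. They were cooled to 4 °C and irradiated at 366 nm (35 J/cm2). Lysate (1 mg) was clicked to azide-biotin (1.5× probe; TCEP, TBTA, CuSO4; 90 min rt), then enriched on streptavidin beads and in-gel digested. Proteins reduced ≥50% by SAHA were scored.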

class I and II HDACs [6] = type: cell-based, Human; settings: seven breast cancer cell lines, photomate 10 µM
Procedure, shortened: as §2

class I and II HDACs [7] = molecular target: T3, class I and II HDACs; experiment: In situ photolabeling of MCF-7 cells, enrichment, Western blot and MS/MS; type: cell-based; settings: MCF-7 cells and other luminal cell types
Procedure, shortened: (§3)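 MCF-7 cells at 90% confluence were pretreated with SAHA (200 µM) or DMSO, then given 10 µM test compound for 40 min at 37 °C. Cells were cooled to 4 °C, irradiated at 366 nm (35 J/cm2) and lysed in HEPES pH 7.5 buffer. Lysate was click-conjugated to biotin azide (CuSO4/TBTA/TCEP, 90 min, rt), then streptavidin-enriched for Western blot or in-gel tryptic MS/MS. A hit was a protein reduced ≥50% by SAHA and absent in DMSO controls.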

class I and II HDACs [8] = experiment: as above; type: cell-based, Human; settings: MCF-7 cells
Procedure, shortened: as §3

TNBC cells = experiment: Efficacy in breast cancer cells; type: cell-based, Human; settings: Figure S2B
[9] = MCF-7 cells stimulated with TNF-α, compared to TNF-α alone

T3 sequence (O15379 whole entry): as the sequence (O15379 whole entry) above
recombinant HDAC4, sequence (P56524 whole entry): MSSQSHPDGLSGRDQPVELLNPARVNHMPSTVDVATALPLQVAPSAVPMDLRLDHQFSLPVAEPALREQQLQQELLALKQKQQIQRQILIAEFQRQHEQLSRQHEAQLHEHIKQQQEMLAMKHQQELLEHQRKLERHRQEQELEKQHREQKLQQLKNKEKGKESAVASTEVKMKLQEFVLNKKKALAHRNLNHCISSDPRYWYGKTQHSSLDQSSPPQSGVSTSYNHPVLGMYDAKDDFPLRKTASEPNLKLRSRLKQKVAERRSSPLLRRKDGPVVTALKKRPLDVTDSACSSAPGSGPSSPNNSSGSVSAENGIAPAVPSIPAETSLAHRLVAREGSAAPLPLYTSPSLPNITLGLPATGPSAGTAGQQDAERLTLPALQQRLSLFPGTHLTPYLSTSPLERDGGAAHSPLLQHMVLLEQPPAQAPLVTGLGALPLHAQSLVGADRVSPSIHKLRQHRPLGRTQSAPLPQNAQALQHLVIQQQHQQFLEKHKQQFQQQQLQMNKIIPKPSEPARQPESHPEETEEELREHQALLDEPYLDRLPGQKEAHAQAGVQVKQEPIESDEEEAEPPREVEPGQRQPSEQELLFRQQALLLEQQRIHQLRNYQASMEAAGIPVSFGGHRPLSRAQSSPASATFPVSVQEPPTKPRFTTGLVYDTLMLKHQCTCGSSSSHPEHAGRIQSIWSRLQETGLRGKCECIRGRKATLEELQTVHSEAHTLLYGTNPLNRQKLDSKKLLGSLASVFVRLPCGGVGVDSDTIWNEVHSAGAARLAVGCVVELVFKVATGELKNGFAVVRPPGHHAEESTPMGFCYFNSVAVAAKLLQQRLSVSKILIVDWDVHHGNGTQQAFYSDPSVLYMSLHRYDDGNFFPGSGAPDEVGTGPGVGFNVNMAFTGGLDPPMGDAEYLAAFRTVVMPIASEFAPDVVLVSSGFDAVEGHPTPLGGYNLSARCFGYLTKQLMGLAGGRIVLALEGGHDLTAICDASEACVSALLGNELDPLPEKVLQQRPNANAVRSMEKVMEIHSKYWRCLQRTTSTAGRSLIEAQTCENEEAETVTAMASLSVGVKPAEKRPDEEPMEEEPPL

photomate labeling (engagement) of HDAC3 after inhibitor treatment (HDAC3 [1]) | photomate labeling of HDAC3 after treatment (HDAC3 [2]; MCF-7 cells) | HDAC3 phosphorylation after inhibitor treatment (HDAC3 [1]) | Molecule | also measured
 | induces specific labeling of HDAC3 |  | TNF-α | 
abolished the labeling of HDAC3 |  | complete loss of HDAC3 phosphorylation | Oc1c2ccccc2c2c3c(cccc13)N=N2 [SP600125] | 
no change |  |  | O=C(c1ccc(Nc2nccc(-c3cc4ccccc4s3)n2)cc1)N1CCC(N2CCCC2)CC1 [IKK-16] | 
 | had no effect |  | IGF-1: MAPK stimulating growth factor | 
 | had no effect |  | EGF: MAPK stimulating growth factor | 
 | no increase |  | CC/C(=C(\c1ccccc1)c1ccc(OCCN(C)C)cc1)c1ccccc1 [tamoxifen] | HDAC3 phosphorylation after treatment (HDAC3 [2]; MCF-7 cells): no increase
 |  |  | C#CCN(CCCCCC(=O)NO)Cc1c(F)c(F)c(N=[N+]=[N-])c(F)c1F [photomate, 6-((4-Azido-2,3,5,6-tetrafluorobenzyl)(prop-2-yn-1-yl)amino)-N-hydroxyhexanamide] | IC50 (recombinant HDAC1): 417 nM; IC50 (recombinant HDAC2): 132 nM; IC50 (HDAC3 [3]): 109 nM; IC50 (recombinant HDAC8): 2270 nM; IC50 (recombinant HDAC4): 20100 nM; relative potency or affinity based on inhibition or labeling (isoform selectivity) ([4]; recombinant HDAC1, 2, 3, 8 and 4): nonselective for HDAC1, 2 and 3 but shows decreased potency and affinity with respect to HDAC8 and the class II HDAC4; HDAC3 enriched from TNBC cell lines in comparison to luminal subtypes (class I and II HDACs [5]): increased amounts of HDAC3 were enriched from TNBC cell lines; HDAC isoforms enriched across cell lines (class I and II HDACs [6]): ubiquitously targeted and enriched HDAC1, 2 and 9 from every cell line; engagement of HDAC3 in cells (class I and II HDACs [7]): could not be detected; HDAC targets identified by MS/MS and Western blot (class I and II HDACs [8]): HDAC1 and 2 were the only HDAC targets; efficacy in TNBC cells (TNBC cells): increased efficacy in TNBC cells
 |  |  | O=C(CCCCCCC(=O)Nc1ccccc1)NO [SAHA, suberoyl anilide hydroxamic acid] | photomate labeling of HDAC isoforms upon co-incubation with competitor ([4]; SAHA 200 µM, photomate 10 µM): Labeling of all HDAC isoforms was lost
did not affect |  | did not affect | COc1ccc(CNC(=O)Nc2ncc([N+](=O)[O-])s2)cc1 [AR-A014418] | 
decreased |  | decreased | CCOc1nc(NC(=O)Cc2cc(OC)ccc2OC)cc(N)c1C#N [TCS 6o] | HDAC3 phosphorylation, JNK inhibitor pretreatment then TNF-α (HDAC3 [2]; [9]): decrease in HDAC3 labeling and phosphorylation; photomate labeling of HDAC3, JNK inhibitor pretreatment then TNF-α (HDAC3 [2]; [9]): decrease in HDAC3 labeling and phosphorylation

Molecule | photomate labeling (engagement) of HDAC3 after inhibitor treatment (HDAC3 [1]) | photomate labeling of HDAC3 after treatment (HDAC3 [2]; MCF-7 cells) | HDAC3 phosphorylation after inhibitor treatment (HDAC3 [1]) | also measured
Oc1ccc(-c2nc(-c3ccncc3)c(-c3ccc(F)cc3)[nH]2)cc1 [SB202190] | increased labeling |  |  | 
O=c1cc(N2CCOCC2)oc2c(-c3ccccc3)cccc12 [LY294002] | Neither of the compounds induced any change |  | Neither of the compounds induced any change | 
Brc1c(Br)c(Br)c2n[nH]nc2c1Br [TBB] | Neither of the compounds induced any change |  | Neither of the compounds induced any change | 

Reference: publication PMC5693607 (Cell chemical biology, 2017)
